# Results collected from several papers.
# Each line is one published result; the experiments were not run side by side.
# Target: Serine/threonine-protein kinase Nek6 (NEK6, Homo sapiens, UniProt Q9HC98)
Structure (SMILES),effect on,technique,concentration,remaining binding
C=CC(=O)N1CCC(C(=O)NCC(=O)N2CCN(c3nc(-c4cnc(N)nc4C(F)F)nc(N4CCOCC4)n3)CC2)CC1,binding,competition with immobilised ligand,1 µM,95%
N[C@H]1CCN(c2nccc(-c3cnn4ncccc34)n2)C1,binding,,1 µM,100%
O=C(c1ccc(Nc2nccc(-c3cc4ccccc4s3)n2)cc1)N1CCC(N2CCCC2)CC1,binding,competition with immobilised ligand,1 µM,87%
C[C@@H](c1ccc(-n2cnc3c(N)ncnc32)cc1)N1CCc2nn(C)c(Cc3ccccc3)c2C1=O,binding,competition with immobilised ligand,0.1 µM,90%
CN(C)c1nccc(-c2cnn3ncccc23)n1,binding,,1 µM,100%
O=C(NCC1CCOCC1)c1n[nH]cc1NC(=O)c1c(F)cccc1F,binding,competition with immobilised ligand,1 µM,90%
C[C@@H](c1cccc(C#N)c1)n1cc(Cl)cc(C(N)=O)c1=N,cell-free assay,competition with immobilised ligand,1 µM,79%
Nc1ncc2c(n1)-c1c([nH]c3ccc(C#CC4CC4)cc13)CCCC2,binding,competition with immobilised ligand,1 µM,90%
CCCOc1ccc([C@@H]2[C@@H](C(=O)O)[C@H](c3ccc4c(c3)OCO4)CN2CC(=O)Nc2c(CC)cccc2CC)cc1,cell-free assay,competition with immobilised ligand,1 µM,92%
F[C@@H]1CCN(c2nccc(-c3cnn4ncccc34)n2)C1,binding,,1 µM,100%
CNC(=O)[C@@H]1CC[C@@H](n2c(-c3ccc4cnccc4c3)nc3ccc(C(=O)NCc4cccc(C(N)=O)c4)cc32)C1,binding,competition with immobilised ligand,1 µM,97%
COc1ccnn2ncc(-c3ccnc(N(C)C)n3)c12,binding,,1 µM,100%
CCC(=O)N[C@H]1CC[C@@H](C(=O)N(C)c2ccc(-c3nc4ccccc4o3)cc2)C1,cell-free assay,competition with immobilised ligand,1 µM,85%
O=C(c1ccc(Nc2ncc(Cl)c(-c3ccc(Cl)s3)n2)cc1)N1CCC(N2CCCC2)CC1,binding,competition with immobilised ligand,1 µM,9.9%
NS(=O)(=O)c1cc(NC(=O)C2(c3ccccc3Cl)CC2)ccc1Oc1cccc(Cl)c1,cell-free assay,competition with immobilised ligand,1 µM,81%
CN(C)c1ncc(F)c(-c2cnn3ncccc23)n1,binding,,1 µM,99%
CSc1cccnc1N1CCN(Cc2nc3ccccc3[nH]2)CC1,cell-free assay,competition with immobilised ligand,1 µM,98%
C[C@@H]1CCN(c2nccc(-c3cnn4ncccc34)n2)C1,binding,,1 µM,100%
COc1ccc2c(O[C@@H]3C[C@H]4C(=O)N[C@]5(C(=O)O)CC5/C=C\CCCCC[C@H](NC(=O)OC5CCCC5)C(=O)N4C3)cc(-c3csc(NC(=O)C(C)C)n3)nc2c1C (stereo partly shown),cell-free assay,competition with immobilised ligand,1 µM,98%
O=C(c1ccc(Nc2ncc(Cl)c(-c3cc4ccccc4s3)n2)cc1)N1CCC(N2CCCC2)CC1,binding,competition with immobilised ligand,1 µM,35%
Cc1cnn2ncc(-c3ccnc(N(C)C)n3)c2c1,binding,,1 µM,100%
O=C(NCc1ncc(C(F)(F)F)cc1Cl)c1ccc2c(c1)C1(CCS(=O)(=O)CC1)[C@H](C1CC1)N2S(=O)(=O)c1ccc(F)cc1,cell-free assay,competition with immobilised ligand,1 µM,100%
